Published values gathered from unrelated publications.
Each line is one published result; the experiments were not run side by side.
BRD9: Bromodomain-containing protein 9 (BRD9, Homo sapiens, UniProt Q9H8M2)
ACVR2A: Activin receptor type-2A (ACVR2A, Homo sapiens, UniProt P27037)

SMILES | target | assay | setting | endpoint | result
CC(=O)ON=C1C=CC(=C(C#N)c2ccccc2)C=C1 | Serine/threonine-protein kinase haspin (HASPIN, Homo sapiens, UniProt Q8TF76) | enzyme activity, inhibitor, ADP detection | 2 µM | activity vs control | 76%
CCN(C)Cc1c(OC)cc(-c2cc(C(C)=O)n3ccccc23)cc1OC | BRD9 | thermal stability, DSF | 200 µM | ΔTm | 15.5 °C
CCCC[C@H](NC(C)=O)C(=O)N[C@H]1CC(=O)NCCCC[C@@H](C(=O)N2CCC[C@@H]2C(=O)N[C@@H](C(=O)N2CCC[C@@H]2C(N)=O)C(C)C)NC(=O)[C@H](Cc2c[nH]c3ccccc23)NC(=O)[C@H](CCCNC(=N)N)NC(=O)[C@@H](Cc2ccccc2)NC(=O)[C@@H]2CCCN2C1=O | Melanocortin receptor 5 (MC5R, Homo sapiens, UniProt P33032) | cAMP, agonist |  | Emax | 102%
Cc1cc(O)c(-c2ccc([C@@H](C)CN(C)C)cc2)c2c1[nH]c(=O)c1sccc12 | STE20-related kinase adapter protein beta (Homo sapiens, UniProt Q9C0K7) | enzyme activity, inhibitor | 0.1 µM, lysate | inhibition | 18.9%
CCN1/C(=C/C(C)=O)Sc2ccc(F)cc21 | Histamine H3 receptor (HRH3, Homo sapiens, UniProt Q9Y5N1) | ligand displacement, radioligand | 10 µM | inhibition | 0%
C#Cc1cc(-c2cc(Nc3nc(N[C@@H](C)c4ccc(F)cn4)ncc3Cl)n[nH]2)ccc1C=O | G protein-coupled receptor kinase 6 (GRK6, Homo sapiens, UniProt P43250) | enzyme activity, inhibitor | 0.2 µM | inhibition | 18.9%
COc1cc(-c2cc(C(C)=O)n3ccccc23)cc(OC)c1CN1CC(O)C1 | BRD9 | thermal stability, DSF | 200 µM | ΔTm | 14.8 °C
COc1ccc2oc(-c3ccc4nc(N)oc4c3)c/c(=N\c3ccccc3NC(=O)CCN)c2c1 | ACVR2A | binding, competition with immobilised ligand | 1 µM | remaining binding | 109%
NC/C(=C\F)COc1cccc(Cn2c(=S)[nH]c(=O)c3[nH]cnc32)c1 | Beta-2 adrenergic receptor (ADRB2, Homo sapiens, UniProt P07550) | ligand displacement, radioligand | 10 µM | inhibition | < 50%
COc1cc(-c2cc(C(C)=O)n3ccccc23)c(OC)cc1C(=O)N1CCOCC1 | BRD9 | thermal stability, DSF | 200 µM | ΔTm | 13.8 °C
C1=C/COCc2cc(ccc2OCCN2CCCC2)Nc2nccc(n2)-c2cccc(c2)COC/1 | Cyclin-dependent kinase-like 3 (CDKL3, Homo sapiens, UniProt Q8IVW4) | binding | 0.1 µM | remaining binding | 5.9%
COc1cc(-c2cc(C(C)=O)n3ccccc23)c(OC)cc1C(C)=O | BRD9 | thermal stability, DSF | 200 µM | ΔTm | 7.5 °C
Cc1ncc(-c2cc3cc(-c4c(C)ccc(O)c4C)cnc3[nH]2)cn1 | Membrane-associated tyrosine- and threonine-specific cdc2-inhibitory kinase (PKMYT1, Homo sapiens, UniProt Q99640) | cell-free assay, TR-FRET | 0.1235 µM | inhibition | 97.2%
COc1cc(C(C)(C)O)c(OC)cc1-c1cc(C(C)=O)n2ccccc12 | BRD9 | thermal stability, DSF | 200 µM | ΔTm | 10.5 °C
CCCCC(=O)Nc1ccc(-c2ccc3ncn(CCC)c(=O)c3c2)cn1 | ACVR2A | binding, competition with immobilised ligand | 0.5 µM | remaining binding | 95%
